An excerpt weighted towards active compounds, which were near 1.8% of everything screened.
Runt-CBFb FRET: inhibitors of human RUNX1 Runt domain binding to CBFb | AID 1496 | Cerulean-Runt/Venus-CBFb FRET ratio 530/480, 1 h | actives 0.46% (n = 220,000) | inhibition, % at 20 µM;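 active = inhibition over about 50% at 20 µM in the single-dose screen, limit read from the data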;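 also: 0% = DMSO wells and 100% = excess unlabeled CBFb competitor control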
Target sequence (Q01196 whole entry, looked up, the tested form may be a part): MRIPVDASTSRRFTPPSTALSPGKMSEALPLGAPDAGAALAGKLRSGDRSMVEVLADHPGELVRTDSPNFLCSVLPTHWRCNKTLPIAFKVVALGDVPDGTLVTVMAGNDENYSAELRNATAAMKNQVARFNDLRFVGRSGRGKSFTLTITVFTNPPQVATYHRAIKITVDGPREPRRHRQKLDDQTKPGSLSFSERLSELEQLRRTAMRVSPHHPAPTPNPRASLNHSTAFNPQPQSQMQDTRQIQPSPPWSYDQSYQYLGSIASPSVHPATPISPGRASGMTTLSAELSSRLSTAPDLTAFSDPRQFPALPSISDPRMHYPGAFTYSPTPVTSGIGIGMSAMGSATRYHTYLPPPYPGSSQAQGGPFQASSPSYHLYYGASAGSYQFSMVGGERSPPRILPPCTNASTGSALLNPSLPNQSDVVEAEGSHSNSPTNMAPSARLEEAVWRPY
Target sequence (Q13951 whole entry, looked up, the tested form may be a part): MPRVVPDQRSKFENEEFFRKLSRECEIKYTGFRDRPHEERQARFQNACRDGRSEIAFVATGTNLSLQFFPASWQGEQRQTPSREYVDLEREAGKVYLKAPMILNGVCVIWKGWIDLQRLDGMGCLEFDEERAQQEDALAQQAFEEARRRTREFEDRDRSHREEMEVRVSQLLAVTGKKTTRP
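Measured by: fluorescence energy transfer, 422 nm excitation, 530/480 nm emission; Assay system: Cerulean-Runt domain; Medium: Tris pH 7.5 buffer with BSA; Measure: loss of energy transfer signal; Controls: 5 µM unlabeled CBFb as full-inhibition high control; Incubation: protein complex preformed 1 h, compound exposure 1 h, room temperature, dark.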
Runt-SMMHC FRET: Runt domain-CBFb-SMMHC interaction inhibition. Q01196+Q13951. Cerulean-Runt/Venus-CBFb-SMMHC FRET ratio 530/480, 1 h. inhibition, % at 20 µM. actives 0.74% (n = 220,000);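 active = mean inhibition across duplicate retests at 20 µM reaching about 50%, limit read from the data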;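 also: 0% = DMSO wells and 100% = wells with excess untagged CBFb-SMMHC; inhibitors lower the FRET ratio by blocking Runt binding to CBFb-SMMHC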
Platelet DG rel: modulates dense granule release in human platelets; human platelet-rich plasma, SFLLRN dense granule ATP release, luminescence; inhibition, %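 (compounds screened at 7.5 µM in platelet-rich plasma)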; actives 0.22% (n = 300,000);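 active = mean replicate score, as percent of positive control, at or above 50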
Rce1 inh: yeast Ras-converting enzyme inhibition. Q03530. actives 0.27% (n = 290,000). calls only. yeast membranes, quenched prenylated peptide cleavage fluorescence;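 active = fall in fluorescence gain of 50% or more versus controls, with final raw signal at or below 3038400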;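 also: plate controls were neutral control wells for no effect and wells lacking membranes for full effect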
RanGTP-Impb inh: disruptors of Ran-importin-beta complex formation – biochemical, FRET, CFP-Ran, YFP-importin-beta, homogeneous, primary screen; AID 2216; inhibition, % (concentration not given with the values); cell-free CFP-Ran/YFP-importin-beta FRET ratio; actives 1.1% (n = 300,000);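 active = more than half of the replicate wells show a fall in the fluorescence ratio signal beyond about 16%, limit read from the data, passing the limit was not always enough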;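 also: 0% = DMSO wells and 100% = Ran loaded with GDP instead of GTP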
YIC FRET counter: counter-screen YIC FRET for RanGTP-importin-beta inhibitors | IC50, µM | actives 40% (n = 1,000) | shares compounds with RanGTP-Impb inh | Purified YIC probe, intramolecular FRET ratio YFP/CFP;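 active = fitted half-maximal inhibitory concentration no more than tenfold above the top dose tested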
* = called active by the depositor.

Results for CCCCCCOC(=O)c1ccccc1N ?
Runt-CBFb FRET: -1; Runt-SMMHC FRET: 4; Platelet DG rel: -1; Rce1 inh: inactive; RanGTP-Impb inh: 4

How did CSc1ccc(C(=O)C2CCCN(CCCn3cccn3)C2)cc1 (stereo not given) do in these assays?
Runt-CBFb FRET: 0; Runt-SMMHC FRET: 0; Platelet DG rel: 3; Rce1 inh: inactive; RanGTP-Impb inh: 0

What do the screens show for `O=C(Nc1cccc(OC(=O)N2CCCCC2)c1)N1CCCCC1`?
Runt-CBFb FRET: 0; Runt-SMMHC FRET: -1; Platelet DG rel: 7; Rce1 inh: inactive; RanGTP-Impb inh: 21*; YIC FRET counter: >50

What do the screens show for `COP(=O)(OC)C(NC(=O)/C=C/c1ccccc1)C(Cl)(Cl)Cl` (stereo not given)?
Runt-CBFb FRET: -2; Runt-SMMHC FRET: -3; Platelet DG rel: 0; Rce1 inh: inactive; RanGTP-Impb inh: 6

How did CCCCCCn1c(N)c(C(=O)NCCN2CCOCC2)c2nc3ccccc3nc21 do in these assays?
Runt-CBFb FRET: 28; Runt-SMMHC FRET: 62*; Platelet DG rel: 1; Rce1 inh: inactive; RanGTP-Impb inh: 70*

Results for C=CCN1CCc2cccc3c2[C@H]1Cc1ccc(O)c(O)c1-3 ?
Platelet DG rel: 7; Rce1 inh: inactive; RanGTP-Impb inh: 19*; YIC FRET counter: >50

How did CCN1/C(=C\C=C\C2=[N+](CC)c3ccccc3C2(C)C)C(C)(C)c2ccccc21 do in these assays?
Runt-CBFb FRET: 8; Runt-SMMHC FRET: 18; Platelet DG rel: 16; Rce1 inh: inactive; RanGTP-Impb inh: 27*; YIC FRET counter: 30*

What do the screens show for `CCn1c(O)c(N=Nc2ccc(S(=O)(=O)N3CCOCC3)cc2)c(=O)n(CC)c1=S`?
Runt-CBFb FRET: -2; Runt-SMMHC FRET: -6; Platelet DG rel: 9; Rce1 inh: inactive; RanGTP-Impb inh: 0

What do the screens show for `COC(=O)C1=C(c2ccc(S(C)(=O)=O)cc2)C[C@@H]2CC[C@H]1N2C(=O)N1CCCCC1`?
Platelet DG rel: -1; Rce1 inh: inactive; RanGTP-Impb inh: 1

How did C=CCn1c(O)c(C(CC)=NCc2ccco2)c(=O)[nH]c1=O do in these assays?
Runt-CBFb FRET: 2; Runt-SMMHC FRET: 1; Platelet DG rel: -13; Rce1 inh: inactive; RanGTP-Impb inh: 6

How did CN1CC2=CC(O)CC3Oc4c(O)ccc(c4[C@]23C)C1 (stereo not given in full) do in these assays?
Platelet DG rel: -3; Rce1 inh: inactive; RanGTP-Impb inh: 26*; YIC FRET counter: >50

Results for CC[C@H]1CC2CN3CCc4c([nH]c5cc(OC)ccc45)[C@](C(=O)OC)(C2)[C@H]13 ?
Platelet DG rel: 0; Rce1 inh: inactive; RanGTP-Impb inh: 4

Results for Cc1cccn2c(=O)c3cc(C(=O)N4CCC5(CC4)OCCO5)n(C)c3nc12 ?
Runt-CBFb FRET: 29; Runt-SMMHC FRET: 83*; Platelet DG rel: -1; Rce1 inh: inactive; RanGTP-Impb inh: 3
